Reference: ChEMBL document CHEMBL4196081, “Synthesis and antimycobacterial activity of 1-(β-d-Ribofuranosyl)-4-coumarinyloxymethyl- / -coumarinyl-1,2,3-triazole” (Eur J Med Chem, 2018)
Values after ≈ are worked out from the molar mass of the structure shown. Active and inactive are the calls of the source. No cut-off for these calls is given here.

Columns and labels:
[1] = Cytotoxicity against human THP1 cells assessed as cell viability at 18.72 ug/ml after 48 hrs by MTT assay relative to control; type: cell-based; conditions: THP-1 cells, read-out: Activity
In short: (§1)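 THP-1 cells (human monocytic line) seeded at 10^4 per well and adhered with phorbol myristate acetate (20 ng/mL). Then given fresh RPMI with 10% foetal calf serum and 2 mM L-glutamine, plus compound by serial double dilution (4.68–150 µg/mL), with DMSO and no-DMSO controls. Incubated 24 or 48 h at 37 °C, 5% CO2. MTT added for 4 h, formazan dissolved in DMSO, A540 read, percentage survival calculated.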

[2] = Cytotoxicity against human THP1 cells assessed as cell viability at 150 ug/ml after 48 hrs by MTT assay relative to control; type: cell-based; conditions: THP-1 cells, read-out: Activity; in short: as §1
[3] = Cytotoxicity against human THP1 cells assessed as cell viability at 4.68 ug/ml after 24 hrs by MTT assay relative to control; type: cell-based; conditions: THP-1 cells, read-out: Activity; in short: as §1
[4] = system: Mycobacterium tuberculosis; assay: Bactericidal activity against Mycobacterium tuberculosis H37Rv after 4 weeks by MABA; type: functional; conditions: 672 h
[5] = Cytotoxicity against human THP1 cells assessed as cell viability at 18.72 ug/ml after 24 hrs by MTT assay relative to control; type: cell-based; conditions: THP-1 cells, read-out: Activity; in short: as §1
[6] = Cytotoxicity against human THP1 cells assessed as cell viability at 37.48 ug/ml after 24 hrs by MTT assay relative to control; type: cell-based; conditions: THP-1 cells, read-out: Activity; in short: as §1
[7] = Cytotoxicity against human THP1 cells assessed as cell viability at 9.36 ug/ml after 48 hrs by MTT assay relative to control; type: cell-based; conditions: THP-1 cells, read-out: Activity; in short: as §1
[8] = Cytotoxicity against human THP1 cells assessed as cell viability at 4.68 ug/ml after 48 hrs by MTT assay relative to control; type: cell-based; conditions: THP-1 cells, read-out: Activity; in short: as §1
[9] = system: Mycobacterium tuberculosis; assay: Antimycobacterial activity against Mycobacterium tuberculosis H37Rv after 10 days by MABA; type: functional; conditions: 240 h
In short: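 MABA in 7H9 medium: log-phase culture passed through 8 µm filter, density set by OD600 and McFarland standards, 1 × 10^6 cells per well with drug dilutions; aerobic incubation 37 °C 10 days, then 0.02 % resazurin, overnight 37 °C. MIC = lowest concentration preventing blue-to-pink change. Triplicate; medium+inoculum and medium-only controls.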

[10] = Cytotoxicity against human THP1 cells assessed as cell viability at 75 ug/ml after 48 hrs by MTT assay relative to control; type: cell-based; conditions: THP-1 cells, read-out: Activity; in short: as §1
[11] = Cytotoxicity against human THP1 cells assessed as cell viability at 37.48 ug/ml after 48 hrs by MTT assay relative to control; type: cell-based; conditions: THP-1 cells, read-out: Activity; in short: as §1
[12] = Cytotoxicity against human THP1 cells assessed as cell viability at 75 ug/ml after 24 hrs by MTT assay relative to control; type: cell-based; conditions: THP-1 cells, read-out: Activity; in short: as §1
[13] = system: Mycobacterium tuberculosis; assay: Antimycobacterial activity against MDR Mycobacterium tuberculosis isolate 591 after 15 days by MABA; type: functional; conditions: isolate 591, 360 h
In short: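 MABA in 7H9 medium on MDR clinical isolate 591: filtered single-cell suspension, 1 × 10^6 cells per well with drug dilutions, aerobic 37 °C; 0.02 % resazurin added on day 15, overnight 37 °C. MIC = lowest concentration preventing blue-to-pink change. Triplicate; medium+inoculum and medium-only controls.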

[14] = Selectivity index, ratio of IC50 for cytotoxicity against human THP1 cells to MIC for Mycobacterium tuberculosis H37Rv; type: toxicity, cell-based; conditions: THP-1 cells, read-out: Selectivity Index
In short: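 THP-1 cells, 10^4/well, adhered with PMA 20 ng/mL, in RPMI with 10 % FCS and 2 mM L-glutamine; exposed to 4.68–150 µg/mL for 24 and 48 h at 37 °C, 5 % CO2; MTT 4 h, formazan in DMSO, A540. Index = THP-1 IC50 divided by H37Rv MABA MIC.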

[15] = system: Mycobacterium tuberculosis; assay: Ratio of MBC to MIC for Mycobacterium tuberculosis H37Rv; type: functional
THP-1 = assay: Cytotoxicity against human THP1 cells assessed as growth inhibition after 24 to 48 hrs by MTT assay; type: cell-based; in short: as §1
[16] = Cytotoxicity against human THP1 cells assessed as cell viability at 150 ug/ml after 24 hrs by MTT assay relative to control; type: cell-based; conditions: THP-1 cells, read-out: Activity; in short: as §1
[17] = Cytotoxicity against human THP1 cells assessed as cell viability at 9.36 ug/ml after 24 hrs by MTT assay relative to control; type: cell-based; conditions: THP-1 cells, read-out: Activity; in short: as §1
[18] = target: DNA gyrase subunit B (Escherichia coli) (UniProt P0AES6); assay: Inhibition of Escherichia coli DNA gyrase-B at 0.66 to 100 uM using relaxed pUC19 DNA as substrate after 1 hr by bromophenol blue dye based agarose gel electrophoresis method
In short: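 E. coli DNA gyrase, 1 unit, with 0.3 µg relaxed pUC19 plasmid in 1X gyrase assay buffer. Compound added as 0.2 µL from 100 µM stock; ciprofloxacin positive control, DMSO solvent control. Incubated 37 °C for 1 h, stopped with 50% glycerol/0.25% bromophenol blue. Run on 1% agarose in 0.5X TBE pH 8.3, 16 h at 30 mA, ethidium bromide stained, UV visualised for supercoiling.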

[19] = system: Mycobacterium tuberculosis; assay: Potency index, ratio of isoniazid MIC to compound MIC for antimycobacterial activity against MDR Mycobacterium tuberculosis isolate 591; type: functional
[20] = system: Mycobacterium tuberculosis; assay: Potency index, ratio of rifampicin MIC to compound MIC for antimycobacterial activity against MDR Mycobacterium tuberculosis isolate 591; type: functional
[21] = system: Mycobacterium tuberculosis; assay: Potency index, ratio of ethambutol MIC to compound MIC for antimycobacterial activity against MDR Mycobacterium tuberculosis isolate 591; type: functional
[22] = system: Mycobacterium tuberculosis; assay: Potency index, ratio of streptomycin MIC to compound MIC for antimycobacterial activity against MDR Mycobacterium tuberculosis isolate 591; type: functional

O=c1cc(-c2ccccc2)c2ccc(-c3cn([C@@H]4O[C@H](CO)[C@@H](O)[C@H]4O)nn3)cc2o1
viability at 48 h, 18.72 ug/ml [1]: 83% | viability at 48 h, 150 ug/ml [2]: 62% | viability at 24 h, 4.68 ug/ml [3]: 100% | MBC [4]: 28.5 µM (≈ 12 µg/mL) | viability at 24 h, 18.72 ug/ml [5]: 84% | viability at 24 h, 37.48 ug/ml [6]: 70% | viability at 48 h, 9.36 ug/ml [7]: 94% | viability at 48 h, 4.68 ug/ml [8]: 96% | MIC [9]: 14.2 µM (≈ 5.98 µg/mL) | viability at 48 h, 75 ug/ml [10]: 63% | viability at 48 h, 37.48 ug/ml [11]: 70% | viability at 24 h, 75 ug/ml [12]: 68% | MIC [13]: 18.9 µM (≈ 7.96 µg/mL) | selectivity ratio [14]: 25 | Ratio [15]: 2 | IC50 (THP-1): > 355 µM | viability at 24 h, 150 ug/ml [16]: 65% | viability at 24 h, 9.36 ug/ml [17]: 94%

O=C(O)c1cn(C2CC2)c2cc(N3CCNCC3)c(F)cc2c1=O
inhibition [18]: Active

[H]/N=C(/N)N[C@H]1[C@H](O)[C@@H](O)[C@H](O[C@@H]2O[C@@H](C)[C@](O)(C=O)[C@H]2O[C@@H]2O[C@@H](CO)[C@H](O)[C@@H](O)[C@@H]2NC)[C@@H](N/C(N)=N\[H])[C@@H]1O [STREPTOMYCIN]
viability at 48 h, 18.72 ug/ml [1]: 84% | viability at 48 h, 150 ug/ml [2]: 55% | viability at 24 h, 4.68 ug/ml [3]: 100% | viability at 24 h, 18.72 ug/ml [5]: 98% | viability at 24 h, 37.48 ug/ml [6]: 89% | viability at 48 h, 9.36 ug/ml [7]: 86% | viability at 48 h, 4.68 ug/ml [8]: 90% | MIC [9]: 0.43 µM (≈ 0.25 µg/mL) | viability at 48 h, 75 ug/ml [10]: 69% | viability at 48 h, 37.48 ug/ml [11]: 77% | viability at 24 h, 75 ug/ml [12]: 80% | MIC [13]: 69 µM (≈ 40.1 µg/mL) | selectivity ratio [14]: 600 | IC50 (THP-1): > 258 µM | viability at 24 h, 150 ug/ml [16]: 75% | viability at 24 h, 9.36 ug/ml [17]: 99%

O=C(OC[C@H]1O[C@@H](n2cc(COc3ccc4ccc(=O)oc4c3)nn2)[C@H](OC(=O)c2ccccc2)[C@@H]1OC(=O)c1ccccc1)c1ccccc1
MBC [4]: 26.2 µM (≈ 18 µg/mL) | MIC [9]: 11.6 µM (≈ 7.98 µg/mL) | MIC [13]: 14.5 µM (≈ 9.97 µg/mL) | Ratio [15]: 2.25

O=C(OC[C@H]1O[C@@H](n2cc(COc3ccc4c(-c5ccccc5)cc(=O)oc4c3)nn2)[C@H](OC(=O)c2ccccc2)[C@@H]1OC(=O)c1ccccc1)c1ccccc1
viability at 48 h, 18.72 ug/ml [1]: 84% | viability at 48 h, 150 ug/ml [2]: 64% | viability at 24 h, 4.68 ug/ml [3]: 100% | MBC [4]: 10.5 µM (≈ 8.02 µg/mL) | viability at 24 h, 18.72 ug/ml [5]: 97% | viability at 24 h, 37.48 ug/ml [6]: 81% | viability at 48 h, 9.36 ug/ml [7]: 93% | viability at 48 h, 4.68 ug/ml [8]: 95% | Ratio [19]: 7 - 420 | MIC [9]: 5.2 µM (≈ 3.97 µg/mL) | Ratio [20]: 7 - 420 | viability at 48 h, 75 ug/ml [10]: 70% | viability at 48 h, 37.48 ug/ml [11]: 74% | viability at 24 h, 75 ug/ml [12]: 81% | MIC [13]: 5.2 µM (≈ 3.97 µg/mL) | selectivity ratio [14]: 37.6 | Ratio [15]: 2 | IC50 (THP-1): > 196 µM | Ratio [21]: 7 - 420 | Ratio [22]: 7 - 420 | viability at 24 h, 150 ug/ml [16]: 66% | viability at 24 h, 9.36 ug/ml [17]: 100%

O=C(OC[C@H]1O[C@@H](n2cc(-c3ccc4c(-c5ccccc5)cc(=O)oc4c3)nn2)[C@H](OC(=O)c2ccccc2)[C@@H]1OC(=O)c1ccccc1)c1ccccc1
MBC [4]: 24.5 µM (≈ 18 µg/mL) | MIC [9]: 10.9 µM (≈ 8 µg/mL) | MIC [13]: 13.6 µM (≈ 9.98 µg/mL) | Ratio [15]: 2.25

Cc1cc(=O)oc2cc(-c3cn([C@@H]4O[C@H](CO)[C@@H](O)[C@H]4O)nn3)c(Cl)cc12
MIC [9]: 30.5 µM (≈ 12 µg/mL) | MIC [13]: 25.4 µM (≈ 10 µg/mL)

O=c1ccc2ccc(OCc3cn([C@@H]4O[C@H](CO)[C@@H](O)[C@H]4O)nn3)cc2o1
viability at 48 h, 18.72 ug/ml [1]: 84% | viability at 48 h, 150 ug/ml [2]: 55% | viability at 24 h, 4.68 ug/ml [3]: 100% | MBC [4]: 26.6 µM (≈ 9.98 µg/mL) | viability at 24 h, 18.72 ug/ml [5]: 89% | viability at 24 h, 37.48 ug/ml [6]: 86% | viability at 48 h, 9.36 ug/ml [7]: 86% | viability at 48 h, 4.68 ug/ml [8]: 89% | MIC [9]: 10.6 µM (≈ 3.98 µg/mL) | viability at 48 h, 75 ug/ml [10]: 59% | viability at 48 h, 37.48 ug/ml [11]: 63% | viability at 24 h, 75 ug/ml [12]: 68% | MIC [13]: 15.9 µM (≈ 5.97 µg/mL) | selectivity ratio [14]: 37.7 | Ratio [15]: 2.5 | IC50 (THP-1): > 400 µM | viability at 24 h, 150 ug/ml [16]: 60% | viability at 24 h, 9.36 ug/ml [17]: 91%

O=C(OC[C@H]1O[C@@H](n2cc(-c3ccc4ccc(=O)oc4c3)nn2)[C@H](OC(=O)c2ccccc2)[C@@H]1OC(=O)c1ccccc1)c1ccccc1
MBC [4]: 30.4 µM (≈ 20 µg/mL) | MIC [9]: 15.2 µM (≈ 10 µg/mL) | MIC [13]: 30.4 µM (≈ 20 µg/mL) | Ratio [15]: 2
